In ChEMBL document CHEMBL5376016, “Synthesis of novel rapanone derivatives via organocatalytic reductive C-alkylation: biological evaluation of antioxidant properties, in vivo zebrafish embryo toxicity, and docking studies” (RSC Med Chem, 2024):
pIC50: −log10 of the molar value.

How the values were obtained:
[1] = Antioxidant activity assessed as DPPH radical scavenging activity after 30 mins by spectrophotometric analysis; type: functional
Method in brief: (§1)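 Ascorbic acid was the reference standard. For DPPH, 0.2 mM DPPH in methanol was kept in the dark, mixed with compound at 5–160 µM (DMSO stock), and incubated 30 min in the dark at room temperature, then A517 was read. %RSA = (Ac−As)/Ac×100. Triplicate runs; IC50 taken from the plot of % scavenging versus concentration.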

[2] = Antioxidant activity assessed as DPPH radical scavenging activity after 30 mins by spectrophotometric analysis relative to control; type: functional; design: concentration or dose not given beside the values; method in brief: as §1
[3] = Antioxidant activity assessed as ABTS radical scavenging activity after 6 mins by spectrophotometric analysis relative to control; type: functional; design: concentration or dose not given beside the values
[4] = Antioxidant activity assessed as ABTS radical scavenging activity after 6 mins by spectrophotometric analysis; type: functional
[5] = Acute toxicity in zebrafish embryo assessed as survival rate at 96 hrs post fertilization relative to control; design: species or system Danio rerio; concentration or dose not given beside the values; conditions: in vivo
Method in brief: (§2)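 Lethality endpoints were coagulation and absence of heartbeat, checked by inverted microscope. Survival was compared with untreated embryos across three independent experiments; mean ± SD, ANOVA.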

[6] = Acute toxicity in zebrafish embryo assessed as survival rate at 20 uM measured after 96 hrs post fertilization relative to control; design: species or system Danio rerio; conditions: in vivo; method in brief: as §2
[7] = Acute toxicity in zebrafish embryo assessed as survival rate at 160 uM measured after 96 hrs post fertilization relative to control; design: species or system Danio rerio; conditions: in vivo; method in brief: as §2
[8] = Acute toxicity in zebrafish embryo assessed as hatching rate at 20 to 160 uM measured after 48 hrs post fertilization relative to control; design: species or system Danio rerio; conditions: in vivo, dose 20-160 µM
Method in brief: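 Controls were water and water with 0.5% DMSO. Incubation at 26.8 ± 1 °C, 20 embryos per well. Hatching scored over 0–96 hpf under an inverted microscope. Triplicate, three independent experiments; mean ± SD; ANOVA.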

[9] = Acute toxicity in zebrafish embryo assessed as morphological changes at upto 160 uM measured after 48 hrs post fertilization relative to control; design: species or system Danio rerio; conditions: in vivo
Method in brief: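 Wild-type Danio rerio embryos were exposed in milli-Q water with compound dissolved in DMSO (≤0.25 v/v final). Controls were milli-Q water and water with DMSO. Embryos were held at 26.8 ± 1 °C and scored by inverted microscope at 24–96 hpf, after exposure at 160 µM, for bent spine, yolk sac edema, pericardial edema, short tail and bent tail.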

| Compound | pIC50 [1] | Activity [2] [%] | Activity [3] [%] | pIC50 [4] | survival at 96 h ([5]; read-out: Activity) [%] | survival at 96 h, 20 µM [6] [%] | survival at 96 h, 160 µM [7] [%] | Activity [8] [%] | Activity [9] | survival at 96 h ([5]; read-out: Survival) [%] |
| --- | --- | --- | --- | --- | --- | --- | --- | --- | --- | --- |
| CCCCCCCCCCCC1=C(O)C(=O)C(Cc2ccc(C)cc2)=C(O)C1=O | 5.74 | 89.4 | 90.3 | 5.74 | 70 | 52 | 70 | 75.66 | Non-Toxic |  |
| CCCCCCCCCCCC1=C(O)C(=O)C(Cc2ccc(C#N)cc2)=C(O)C1=O | 5.34 | 50.3 | 52.1 | 5.29 |  |  |  | 51.33 | Non-Toxic | > 90 |
| O=C1O[C@H]([C@@H](O)CO)C(O)=C1O [ASCORBIC ACID] | 5.73 | 90.2 | 91.1 | 5.85 |  |  |  |  |  |  |
| CCCCCCCCCCCC1=C(O)C(=O)C(Cc2c(Cl)cccc2Cl)=C(O)C1=O | 5.31 | 50.3 | 52.1 | 5.28 |  |  |  | 51.33 | Non-Toxic | > 90 |
| CCCCCCCCCCCC1=C(O)C(=O)C(Cc2ccc(OC)cc2)=C(O)C1=O | 5.50 | 71.1 | 80.2 | 5.57 | 70 | 52 | 70 | 75.66 | Non-Toxic |  |
| CCCCCCCCCCCC1=C(O)C(=O)C(CC)=C(O)C1=O | 5.58 | 80 | 80.2 | 5.61 | 70 | 52 | 70 | 75.66 | Non-Toxic |  |
| CCCCCCCCCCCC1=C(O)C(=O)C(Cc2ccc(N(C)C)cc2)=C(O)C1=O | 5.47 | 71.1 | 75.1 | 5.54 | 70 | 52 | 70 | 75.66 | Non-Toxic |  |
| CCCCCCCCCCCC1=C(O)C(=O)C(Cc2c(OC)cc(OC)cc2OC)=C(O)C1=O | 5.51 | 71.1 | 80.2 | 5.59 | 70 | 52 | 70 | 75.66 | Non-Toxic |  |
| CCCCCCCCCCCC1=C(O)C(=O)C(Cc2cccc([N+](=O)[O-])c2)=C(O)C1=O | 5.32 | 50.3 | 52.1 | 5.27 |  |  |  | 51.33 | Non-Toxic | > 90 |
| CCCCCCCCCCCC1=C(O)C(=O)C(CC(C)C)=C(O)C1=O | 5.61 | 80 | 80.2 |  | 70 | 52 | 70 | 75.66 | Non-Toxic |  |
| CCCCCCCCCCCC1=C(O)C(=O)C(Cc2ccccc2F)=C(O)C1=O | 5.34 | 50.3 | 52.1 | 5.26 |  |  |  | 51.33 | Non-Toxic | > 90 |
| CCCCCCCCCCCC1=C(O)C(=O)C(Cc2ccccc2O)=C(O)C1=O | 5.52 | 71.1 | 75.1 | 5.54 | 70 | 52 | 70 | 75.66 | Non-Toxic |  |
| CCCCCCCCCCCC1=C(O)C(=O)C(Cc2ccc(C(C)C)cc2)=C(O)C1=O | 5.72 | 86 | 87.2 | 5.72 | 70 | 52 | 70 | 75.66 | Non-Toxic |  |
| CCCCCCCCCCCC1=C(O)C(=O)C(Cc2ccc(Cl)cc2Cl)=C(O)C1=O | 5.32 | 50.3 | 52.1 | 5.35 |  |  |  | 51.33 | Non-Toxic | > 90 |
| CCCCCCCCCCCC1=C(O)C(=O)C(Cc2ccc(Cl)cc2)=C(O)C1=O | 5.31 | 50.3 | 52.1 | 5.30 |  |  |  | 51.33 | Non-Toxic | > 90 |
| CCCCCCCCCCCC1=C(O)C(=O)C(Cc2ccccc2C#N)=C(O)C1=O | 5.35 | 50.3 | 52.1 | 5.30 |  |  |  | 51.33 | Non-Toxic | > 90 |
| CCCCCCCCCCCC1=C(O)C(=O)C(Cc2ccccc2Br)=C(O)C1=O | 5.34 | 50.3 | 52.1 | 5.26 |  |  |  | 51.33 | Non-Toxic | > 90 |
| CCCCCCCCCCCC1=C(O)C(=O)C(CCCl)=C(O)C1=O | 5.34 | 50.3 | 52.1 | 5.36 |  |  |  | 51.33 | Non-Toxic | > 90 |
| CCCCCCCCCCCC1=C(O)C(=O)C(Cc2ccc(Cl)c(Cl)c2)=C(O)C1=O | 5.31 | 50.3 | 52.1 | 5.29 |  |  |  | 51.33 | Non-Toxic | > 90 |
| CCCCCCCCCCCC1=C(O)C(=O)C(Cc2ccccc2[N+](=O)[O-])=C(O)C1=O | 5.32 | 50.3 | 52.1 | 5.27 |  |  |  | 51.33 | Non-Toxic | > 90 |
| CCCCCCCCCCCC1=C(O)C(=O)C(Cc2ccccc2C)=C(O)C1=O | 5.60 | 80 | 80.2 | 5.69 | 70 | 52 | 70 | 75.66 | Non-Toxic |  |
| CCCCCCCCCCCC1=C(O)C(=O)C(Cc2ccc(Br)cc2)=C(O)C1=O | 5.34 | 50.3 | 52.1 | 5.29 |  |  |  | 51.33 | Non-Toxic | > 90 |
| CCCCCCCCCCCC1=C(O)C(=O)C(Cc2ccc(F)cc2)=C(O)C1=O | 5.33 | 50.3 | 52.1 | 5.28 |  |  |  | 51.33 | Non-Toxic | > 90 |
| CCCCCCCCCCCC1=C(O)C(=O)C(Cc2cc(Cl)ccc2Cl)=C(O)C1=O | 5.33 | 50.3 | 52.1 | 5.27 |  |  |  | 51.33 | Non-Toxic | > 90 |
| CCCCCCCCCCCC1=C(O)C(=O)C(Cc2ccc(O)cc2)=C(O)C1=O | 5.55 | 80 | 75.1 | 5.57 | 70 | 52 | 70 | 75.66 | Non-Toxic |  |
| CCCCCCCCCCCC1=C(O)C(=O)C(Cc2cc(OC)c(OC)c(OC)c2)=C(O)C1=O | 5.53 | 80 | 80.2 | 5.61 | 70 | 52 | 70 | 75.66 | Non-Toxic |  |
| CCCCCCCCCCCC1=C(O)C(=O)C(Cc2ccccc2)=C(O)C1=O | 5.50 | 71.1 | 80.2 | 5.57 | 70 | 52 | 70 | 75.66 | Non-Toxic |  |
| C#Cc1ccccc1CC1=C(O)C(=O)C(CCCCCCCCCCC)=C(O)C1=O | 5.31 | 50.3 | 52.1 | 5.30 |  |  |  | 51.33 | Non-Toxic | > 90 |
| CCCCCCCCCCCC1=C(O)C(=O)C(Cc2ccc([N+](=O)[O-])cc2)=C(O)C1=O | 5.31 | 50.3 | 52.1 | 5.28 |  |  |  | 51.33 | Non-Toxic | > 90 |
